# Screens: PubChem BioAssay, Johns Hopkins Ion Channel Center
# Kir21 inh: inhibitors of mouse Kir2.1 inward-rectifier potassium channel; 0.85% of 310,000 active; HEK293-Kir2.1, FluxOR thallium flux fluorescence; active compounds read low; Inward rectifier potassium channel 2 (Mus musculus), P35561; B-score at 10 µM;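 active = fluorescence ratio B-score at or below minus 3 SD of library scores, with starting-brightness B-score within 2 SD, cut at about -4.2 in these data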;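 note: channel flux triggered by added potassium and thallium sulfate stimulus; B-score of peak minus minimum fluorescence over baseline after thallium stimulus; more negative B-score means stronger Kir2.1 block with less thallium influx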
# KCNQ1 block: inhibitors of human KCNQ1 channel, primary screen, cell-based, thallium flux, high-throughput. Potassium voltage-gated channel subfamily KQT member 1 (Homo sapiens), P51787. CHO-K1 KCNQ1, FluxOR thallium flux fluorescence; active compounds read high. B-score at 10 µM. 1.3% of 310,000 active. AID 2642, 2010;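 active = compounds whose thallium flux B-score, printed positive for inhibition, exceeds three library SD while starting fluorescence stays within three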;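 note: channel opened by potassium depolarization with thallium stimulus after 20 min compound exposure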
# KCNQ1 pot: potentiators or activators of KCNQ1 channel, primary screen, cell-based, thallium flux, high-throughput; Potassium voltage-gated channel subfamily KQT member 1 (Homo sapiens), P51787; CHO-K1 KCNQ1, thallium flux FluxOR fluorescence; active compounds read high; B-score at 10 µM; 0.35% of 310,000 active;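 active = fluorescence ratio B-score, a plate-corrected score, at least three library SD, with initial intensity B-score within 5 SD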
#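 assay system = CHO-K1 cells stably expressing KCNQ1 | medium = assay buffer, equal DMSO in all wells | timing = 37 °C overnight plating, 90-min dark dye load, 20-min compound pretreatment | measured by = kinetic FluxOR thallium fluorescence, 10-s 1-Hz baseline, 110-s post-stimulus read | measure = fluorescence change relative to baseline, converted to B score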
# KCNK3 block: human KCNK3 channel inhibitors, primary screen, CHO cells, FluxOR thallium flux, B-score; Potassium channel subfamily K member 3 (Homo sapiens), O14649; FluxOR fluorescence; active compounds read low; B-score at 10 µM; 0.84% of 340,000 active;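 active = B-score under library mean minus 4 SD, starting fluorescence ratio at most library mean plus 5 SD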;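 note: more negative B-score means stronger inhibition of thallium flux through KCNK3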
# Target sequence (O14649 whole entry, looked up): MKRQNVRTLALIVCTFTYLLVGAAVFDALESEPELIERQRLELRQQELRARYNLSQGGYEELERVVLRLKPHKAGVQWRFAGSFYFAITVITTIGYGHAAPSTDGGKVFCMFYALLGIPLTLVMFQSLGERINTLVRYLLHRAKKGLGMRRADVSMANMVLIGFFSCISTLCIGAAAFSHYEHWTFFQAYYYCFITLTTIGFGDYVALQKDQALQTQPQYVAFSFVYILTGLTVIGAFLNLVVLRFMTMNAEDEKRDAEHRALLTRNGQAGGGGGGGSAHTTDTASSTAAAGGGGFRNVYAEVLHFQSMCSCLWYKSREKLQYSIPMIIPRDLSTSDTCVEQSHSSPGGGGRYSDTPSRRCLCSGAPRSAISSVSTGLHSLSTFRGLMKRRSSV
# KCNK9 block: KCNK9 potassium channel inhibitors, primary screen, HEK293 cells, thallium flux. Potassium channel subfamily K member 9 (Homo sapiens), Q9NPC2. FluxOR thallium flux fluorescence; active compounds read low. B-score at 10 µM. 1.2% of 310,000 active;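 active = ratio B-score over 3 SD below the library mean, with starting fluorescence within 5 SD of its mean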;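 note: negative B-score means less thallium flux so channel inhibition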
# hERG protect: hERG rescue from dofetilide block, primary screen, cell-based, CHO-hERG, FluxOR thallium flux, dofetilide IC70 | dofetilide IC70 present | Voltage-gated inwardly rectifying potassium channel KCNH2 (Homo sapiens), Q12809 | 0.51% of 310,000 active | activation (rescue from dofetilide block), less the hit threshold, % at 10 µM | AID 1511, 2009;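 active = activation above the mean of controls blocked by dofetilide plus 5 SD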;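 note: thallium influx through hERG after potassium depolarization seen as dye fluorescence rise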
# Starred values were filed as active, the others as inactive; i = inactive; . = no result given. Sampled rows, rich in hits. Any-hit rate of the full collection: about 3.8%.
SMILES,Kir21 inh,KCNQ1 block,KCNQ1 pot,KCNK3 block,KCNK9 block,hERG protect
Cc1ccc(-c2nc(NC(=O)CSc3cc(C)c4ccccc4n3)ns2)cc1,-0.52,i,i,i,i,-5.8
CSc1ccccc1OCc1cc(C(=O)N(C)Cc2ccc3nsnc3c2)no1,0.91,i,i,i,i,-8.2
CCCNC(=O)N1CCCC(C(=O)c2cccc(Cl)c2)C1 (stereo not given),0.61,i,i,i,i,-14.9
Cc1cccc(CN2C(=O)/C(=C\c3ccc(C(=O)NCCCN4CCN(C)CC4)cc3)Oc3ccccc32)c1,0.22,i,i,i,i,-31.5
Cn1c2ccccc2c(=O)c2ccc(C#Cc3ccc(N)cc3)cc21,0.21,i,i,i,-7.34*,-16.7
COc1ccc(/C=C2/C(=O)N(c3ccccc3)N=C2C)cc1,2.43,i,i,i,i,0.2
CCCN(CC(=O)Nc1cc(Cl)ccc1Cl)C(=O)c1ccc2n[nH]nc2c1,.,.,.,i,.,.
CCc1ccc(S(=O)(=O)NC(=S)NC2CCCCC2)cc1,0.29,i,23*,i,i,20.8*
COc1ccccc1OCc1ccc(C(=O)n2nc(C)c(Cl)c2C)o1,-1.01,i,i,i,-7.85*,-9.4
Clc1cccc2c1Sc1ccccc1CC2N1CCNCC1 (stereo not given),-9.71*,i,i,i,i,-22.0
CCCCOc1ccc(C2OC34CCCCC3C(C#N)(C#N)C2(C#N)C(=N)O4)cc1 (stereo not given),-0.03,i,i,i,i,-15.0
CC#CC[N+](C)(C)CCCCCCCCCCCC,-5.04*,6*,i,i,i,-22.8
CC(c1ccccc1)n1c(-c2ccc(Cl)cc2)n[nH]c1=S (stereo not given),-0.14,i,i,i,i,7.8*
Cc1ccc(C23CC4CC(CC(C(=O)NN)(C4)C2)C3)cc1,-0.29,i,i,i,i,-4.3
C[C@H](CO)N1C[C@H](C)[C@@H](CN(C)S(=O)(=O)c2cn(C)cn2)Oc2ccc(NC(=O)Cn3cnnn3)cc2C1=O,.,.,.,i,.,.
C[C@H]1CN[C@H](CCO)/C1=C\c1ccccc1,.,.,.,i,.,.
CC1CCN(CCCNC(=O)c2ccc(CSCc3cccc(Cl)c3)o2)CC1,-6.65*,i,i,i,i,-13.3
CCOC(=O)c1ccc(NC(=O)Cn2nnc(-c3ccccc3)n2)cc1,1.7,i,i,i,i,13.8*
COc1ccc(OC)c(C(C)NC(=O)C(C)n2cc([N+](=O)[O-])cn2)c1 (stereo not given),.,.,.,i,.,.
COc1cc(OC)cc(C(=O)NNC(=O)c2ccc(S(=O)(=O)N3CC(C)OC(C)C3)cc2)c1 (stereo not given),0.04,i,i,i,i,-8.6
CC(C)(C)c1cnnn1-c1ccc(NC(=O)c2ccc(Br)o2)cc1,-0.69,i,i,i,-7.07*,-9.1
CC1=NN(c2ccccc2)C(=O)/C1=C/c1ccc(Cl)cc1,-0.05,8*,i,i,i,-5.9
Cc1ccc(C(=O)C(C)OC(=O)Cc2c[nH]c3ccccc23)cc1 (stereo not given),-5.16*,i,i,i,i,-8.4
Fc1ccccc1-c1cc2ccccc2cn1,.,.,.,i,.,.
Cc1ccc(S(=O)(=O)Oc2ccccc2/C=N/O)cc1,-6.89*,i,i,i,i,-4.6
SMILES,Kir21 inh,KCNQ1 block,KCNQ1 pot,KCNK3 block,KCNK9 block,hERG protect
Cc1c(C(=O)N2CCN(c3ccccc3)CC2)oc2c(Cl)cccc12,.,.,.,-9.93*,.,.
CC1CCN(c2ccccc2NC(=O)c2ccc(C#N)cc2F)CC1,-0.11,i,i,i,i,-8.5
COC(=O)[C@H](C)NC(=O)Nc1cc(Cl)ccc1C,0.73,i,13*,i,i,0.7
CCn1c(C)c(C(C)=O)c(N2CCN(c3ccccn3)CC2)nc1=S,2.3,i,i,i,-6.67*,1.5
CCC1=C/C(=C/c2sc3ccccc3[n+]2CC)CC(C)(C)C1,1.1,i,i,i,i,-20.4
CCCCNC(=O)CNC(=S)N(Cc1ccccc1)Cc1cccs1,-2.37,i,i,i,i,-6.8
COc1ccc(CC(=O)Nc2ccccc2N2CCOCC2)cc1OC,-1.3,i,i,i,i,-8.0
COC(=O)c1ccccc1NC(=O)c1ccc2c(c1)OCCCO2,0.68,i,i,i,-6.83*,-6.0
CCN(CC(=O)Nc1ccc2c(c1)OCCO2)C(=O)CC(NC(C)=O)c1ccccc1 (stereo not given),-0.18,i,i,i,i,-8.5
CCCc1nnc(NC(=O)CN2CCOCC2)s1,-0.55,i,i,i,i,12.2*
C=CCCCN(Cc1ccccc1)S(=O)(=O)c1ccccc1Br,0.91,i,i,i,-7.71*,-16.5
Cc1onc(-c2c(F)cccc2Cl)c1C(=O)N1CCCC1,.,.,.,i,.,.
CC1(C)Cc2c(sc3[nH]c(=S)n(Cc4ccccc4)c(=O)c23)CO1,0.03,i,34*,i,i,4.7*
CCOc1ccc(NC(=O)CN(C)C(=O)c2c(-c3c(F)cccc3Cl)noc2C)cc1OCC,-0.06,i,8*,i,i,2.7
COc1ccc(C(C(=O)NC2CCCCC2)N(Cc2cccs2)C(=O)Cc2c[nH]c3ccccc23)cc1 (stereo not given),1.35,i,i,i,-7.26*,-8.8
OC[C@@H](O)C1OC2NC(=S)OC2C1O (stereo not given in full),-1.36,i,i,i,i,7.7*
COc1ccc2nc(/N=C/c3c(C)[nH]n(-c4ccc(C)cc4)c3=O)sc2c1,1.05,i,39*,i,i,10.2*
CN(C)CCNC(=O)c1cc2sc3ccccc3c2s1,-4.21*,i,i,i,i,-11.6
O=C(CN1CCN(c2ccccc2O)CC1)Nc1ccnn1C1CCCC1,.,.,.,i,.,.
